This is a sample that favours compounds with a hit; in the whole collection about 2.9% have one here.
CHO-K1 Ca PAM: counter-screen for M1 PAMs: effect in parental CHO-K1 cells; ATP EC20, Fluo-8 calcium fluorescence; 0% at ATP EC20, 100% at ATP max; activation, % at 3 µM; 0.02% of 360,000 active;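 active means activation above the run cutoff, the mean activation of all test compounds plus 3 SD, cut at about 40% in these data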;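 further: peak over basal fluorescence ratio in a 140 s read after ATP addition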
M1 ag parental: counter-screen for M1 agonists: effect in parental CHO-K1 cells; Fluo-8 calcium fluorescence; scaled to maximal ATP response, vehicle zero; activation, % at 3 µM; 0.48% of 360,000 active; AID 602248; in the data active means activation above about 15%;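 further: untransfected CHO-K1 host cells lacking M1 receptor as counterscreen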
CHO-K1 Ca antag: M1 antagonist counterscreen hit in parental CHO-K1 cells | 0.6% of 360,000 active | ATP-induced calcium, Fluo-8 fluorescence | inhibition, % at 3 µM | AID 602250;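 active means inhibition above a per-plate cutoff, the plate's mean sample inhibition plus 3 SD, cut at about 24% in these data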
OX1R antag-1: blocks the human orexin 1 receptor; O43613; CHO/OX1R cells, Fluo-8 calcium fluorescence, orexin A; inhibition, % at 5 µM; 0.43% of 330,000 active; AID 434989;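 active means inhibition above its plate's threshold, mean inhibition of all tested compounds on the plate plus 3 SD, cut at about 37% in these data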
Target sequence (O43613 whole entry, looked up): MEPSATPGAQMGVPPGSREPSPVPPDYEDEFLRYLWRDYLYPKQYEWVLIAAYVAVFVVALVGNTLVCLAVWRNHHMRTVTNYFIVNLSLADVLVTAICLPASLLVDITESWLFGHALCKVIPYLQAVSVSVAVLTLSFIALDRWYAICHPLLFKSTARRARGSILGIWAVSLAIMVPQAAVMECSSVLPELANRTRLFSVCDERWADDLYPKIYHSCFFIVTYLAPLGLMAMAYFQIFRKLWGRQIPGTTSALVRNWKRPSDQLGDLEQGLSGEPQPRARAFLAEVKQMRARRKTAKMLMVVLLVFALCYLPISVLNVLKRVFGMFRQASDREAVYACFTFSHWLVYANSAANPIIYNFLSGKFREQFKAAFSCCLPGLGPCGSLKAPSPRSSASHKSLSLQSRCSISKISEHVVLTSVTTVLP
OX1R antag-2: OX1R (human) antagonism; O43613; OX1R-expressing cells, FRET antagonist read-out; inhibition, % at 6.6 µM; 1.8% of 330,000 active; AID 485270; in the data active means inhibition mostly above about 38%, no sharp cut-off; inactive means mostly below about 40%
CHO parental Ca: counter-screen for OX1R antagonists: effect in parental CHO cells. parental CHO-K1, ATP-induced calcium, Fluo-8 fluorescence. inhibition, % at 5.6 µM. 0.63% of 330,000 active;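 active means inhibition above that plate's mean sample inhibition plus 3 SD, cut at about 26% in these data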
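Material – parental CHO cells · Reagent – ATP stimulus · Compound – single nominal dose of 5.6 µM per compound · Detection – Fluo-8 fluorescence · Read-out basis – percent inhibition of calcium signal · Controls – ATP-challenged DMSO wells low, unchallenged DMSO wells high · Repeats – no replicates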
Numbers stand for hits.

What do the screens show for `CCOC(=O)c1c(NC(=O)C(C)N2CCN(C(=O)c3ccco3)CC2)sc2c1CCCC2` (centres undefined)?
CHO-K1 Ca PAM: inactive; M1 ag parental: inactive; CHO-K1 Ca antag: inactive; OX1R antag-1: 66; OX1R antag-2: inactive; CHO parental Ca: 60

Results for Cc1ccc(NC2=C(Cl)C(=O)c3ccccc3C2=O)cc1 ?
CHO-K1 Ca PAM: inactive; M1 ag parental: inactive; CHO-K1 Ca antag: inactive; OX1R antag-1: inactive; OX1R antag-2: inactive; CHO parental Ca: inactive

Results for COc1ccc(CCNC(=O)CCCn2c(=S)[nH]c3cc4c(cc3c2=O)OCO4)cc1OC ?
CHO-K1 Ca PAM: inactive; M1 ag parental: inactive; CHO-K1 Ca antag: inactive

Results for COc1ccc(Oc2nc3c(c(=O)n(C)c(=O)n3C)n2Cc2cccc(OC)c2)cc1 ?
CHO-K1 Ca PAM: inactive; M1 ag parental: inactive; CHO-K1 Ca antag: inactive; OX1R antag-1: inactive; OX1R antag-2: inactive; CHO parental Ca: inactive

Results for CC(C)C1OC(CCc2ccccc2)Cc2[nH][nH]c(=O)c21 (centres undefined) ?
CHO-K1 Ca PAM: inactive; M1 ag parental: inactive; CHO-K1 Ca antag: inactive

Results for COCC#Cc1ccc2c(c1)O[C@@H](CN(C)S(=O)(=O)c1cccc(F)c1)[C@@H](C)CN([C@H](C)CO)S2(=O)=O ?
CHO-K1 Ca PAM: inactive; M1 ag parental: inactive; CHO-K1 Ca antag: inactive

What do the screens show for `Cc1cc(C)c(-n2c(SCC(=O)N3CCOCC3)n[nH]c2=O)c(C)c1`?
CHO-K1 Ca PAM: inactive; M1 ag parental: inactive; CHO-K1 Ca antag: inactive; OX1R antag-1: inactive; OX1R antag-2: inactive; CHO parental Ca: inactive

Results for NS(=O)(=O)c1ccc(NC(=S)NCCc2ccccc2)cc1 ?
CHO-K1 Ca PAM: inactive; M1 ag parental: inactive; CHO-K1 Ca antag: inactive; OX1R antag-1: inactive; OX1R antag-2: inactive; CHO parental Ca: inactive

How did Cc1cc(NC(=O)OC2CCCCC2)ccc1[N+](=O)[O-] do in these assays?
CHO-K1 Ca PAM: inactive; M1 ag parental: inactive; CHO-K1 Ca antag: inactive; OX1R antag-1: inactive; OX1R antag-2: inactive; CHO parental Ca: inactive

How did CN(C)c1ccc(C(=O)c2ccc(N(C)C)c3ccccc23)cc1 do in these assays?
CHO-K1 Ca PAM: inactive; M1 ag parental: inactive; CHO-K1 Ca antag: inactive; OX1R antag-1: inactive; OX1R antag-2: 55; CHO parental Ca: 70

What do the screens show for `CC1(C)C[C@H](O)[C@]2(CO)[C@H](O)C[C@]3(C)C(=CCC4[C@@]5(C)CC[C@H](O)C(C)(C)C5CC[C@]43C)[C@@H]2C1` (some centres undefined)?
CHO-K1 Ca PAM: inactive; M1 ag parental: inactive; CHO-K1 Ca antag: inactive; OX1R antag-1: inactive; OX1R antag-2: inactive; CHO parental Ca: inactive

What do the screens show for `COc1ccc(NC(=O)C2(C)Cc3c(-c4ccc(C(N)=O)cc4)ccnc3O2)cn1` (centres undefined)?
CHO-K1 Ca PAM: inactive; M1 ag parental: inactive; CHO-K1 Ca antag: inactive

Results for COc1ccccc1CCNC(=O)CSc1nnc2ccc(-c3ccncc3)nn12 ?
CHO-K1 Ca PAM: inactive; M1 ag parental: inactive; CHO-K1 Ca antag: inactive; OX1R antag-1: inactive; OX1R antag-2: 39; CHO parental Ca: inactive

What do the screens show for `O=C(C1CCCN1S(=O)(=O)c1cccc2cccnc12)N1CCc2ccccc2C1` (centres undefined)?
CHO-K1 Ca PAM: inactive; M1 ag parental: inactive; CHO-K1 Ca antag: inactive; OX1R antag-1: inactive; OX1R antag-2: inactive; CHO parental Ca: inactive

What do the screens show for `O=C(COC(=O)c1ccccc1OCc1ccccc1Cl)NCC1CCCO1` (centres undefined)?
CHO-K1 Ca PAM: inactive; M1 ag parental: inactive; CHO-K1 Ca antag: inactive; OX1R antag-1: inactive; OX1R antag-2: inactive; CHO parental Ca: inactive

Results for O=C1c2ccccc2C(=O)C1c1ccc2ccccc2n1 ?
CHO-K1 Ca PAM: inactive; M1 ag parental: inactive; CHO-K1 Ca antag: inactive; OX1R antag-1: inactive; OX1R antag-2: 51; CHO parental Ca: inactive

How did NC(=O)Nc1ccc(Oc2ncc(C(F)(F)F)cc2Cl)cc1 do in these assays?
CHO-K1 Ca PAM: inactive; M1 ag parental: inactive; CHO-K1 Ca antag: inactive; OX1R antag-1: inactive; OX1R antag-2: inactive; CHO parental Ca: inactive

How did CCNC(=S)Nc1ccc(Cl)cc1 do in these assays?
CHO-K1 Ca PAM: inactive; M1 ag parental: inactive; CHO-K1 Ca antag: inactive; OX1R antag-1: inactive; OX1R antag-2: inactive; CHO parental Ca: inactive

What do the screens show for `CCC(Oc1ccc2c(=O)c(-c3ccccc3OC)coc2c1)C(=O)OCc1ccccc1` (centres undefined)?
CHO-K1 Ca PAM: inactive; M1 ag parental: inactive; CHO-K1 Ca antag: inactive; OX1R antag-1: inactive; OX1R antag-2: inactive; CHO parental Ca: 57.3

Results for CN(C(=S)Nc1ccc(Oc2ccccc2)cc1)C1CCCCC1 ?
CHO-K1 Ca PAM: inactive; M1 ag parental: inactive; CHO-K1 Ca antag: inactive; OX1R antag-1: inactive; OX1R antag-2: inactive; CHO parental Ca: 29

How did Cn1c(=O)cc2c3c(c(N4CCCCC4)ccc31)C(=O)c1ccccc1-2 do in these assays?
CHO-K1 Ca PAM: inactive; M1 ag parental: inactive; CHO-K1 Ca antag: inactive; OX1R antag-1: inactive; OX1R antag-2: inactive; CHO parental Ca: inactive

Results for CC(C)OCCCNC(=O)c1cc(S(=O)(=O)N2CCc3ccccc32)cn1C ?
CHO-K1 Ca PAM: inactive; M1 ag parental: inactive; CHO-K1 Ca antag: inactive; OX1R antag-1: inactive; OX1R antag-2: inactive; CHO parental Ca: inactive

What do the screens show for `CN=c1c([N+](=O)[O-])nn(-c2ccc3c(c2)OCCO3)n1O`?
CHO-K1 Ca PAM: inactive; M1 ag parental: inactive; CHO-K1 Ca antag: inactive; OX1R antag-1: inactive; OX1R antag-2: 62; CHO parental Ca: inactive

Results for COc1ccc(CNc2cc(NCCCO)c([N+](=O)[O-])c3nonc23)cc1 ?
CHO-K1 Ca PAM: inactive; M1 ag parental: inactive; CHO-K1 Ca antag: 25; OX1R antag-1: inactive; OX1R antag-2: inactive; CHO parental Ca: inactive

How did COc1ccc2c(c1OC)C(=O)N1C(C(=O)O)Cc3c([nH]c4ccccc34)C21 (centres undefined) do in these assays?
CHO-K1 Ca PAM: inactive; M1 ag parental: inactive; CHO-K1 Ca antag: inactive; OX1R antag-1: inactive; OX1R antag-2: 75.3; CHO parental Ca: inactive

Results for O=C1CN(/N=C/c2ccc([N+](=O)[O-])o2)C(=O)N1 ?
CHO-K1 Ca PAM: inactive; M1 ag parental: inactive; CHO-K1 Ca antag: inactive; OX1R antag-1: inactive; OX1R antag-2: 84; CHO parental Ca: inactive

Results for O=C(N/C(=C/c1ccccc1Cl)C(=O)N1CCCCC1)c1ccco1 ?
CHO-K1 Ca PAM: inactive; M1 ag parental: inactive; CHO-K1 Ca antag: inactive; OX1R antag-1: inactive; OX1R antag-2: inactive; CHO parental Ca: inactive

What do the screens show for `CC(=O)Nc1ccc(NC(=O)C(C)OC(=O)CCc2c[nH]c3ccccc23)cc1` (centres undefined)?
CHO-K1 Ca PAM: inactive; M1 ag parental: inactive; CHO-K1 Ca antag: inactive; OX1R antag-1: inactive; OX1R antag-2: inactive; CHO parental Ca: inactive

How did O=Cc1ccc(-c2ccc(F)cc2)o1 do in these assays?
CHO-K1 Ca PAM: inactive; M1 ag parental: inactive; CHO-K1 Ca antag: inactive; OX1R antag-1: inactive; OX1R antag-2: inactive; CHO parental Ca: inactive

How did O=C(Nn1c(C2CCCCC2)nc2ccccc2c1=O)c1ccc(Cl)c([N+](=O)[O-])c1 do in these assays?
CHO-K1 Ca PAM: inactive; M1 ag parental: inactive; CHO-K1 Ca antag: inactive; OX1R antag-1: inactive; OX1R antag-2: 53; CHO parental Ca: inactive

How did CCCC(=O)Nc1nc2c(C)c(Cl)ccc2s1 do in these assays?
CHO-K1 Ca PAM: inactive; M1 ag parental: inactive; CHO-K1 Ca antag: inactive; OX1R antag-1: inactive; OX1R antag-2: inactive; CHO parental Ca: inactive

What do the screens show for `O=C(Nc1ccc(C(=O)O)cc1)Nc1cccc([N+](=O)[O-])c1`?
CHO-K1 Ca PAM: inactive; M1 ag parental: inactive; CHO-K1 Ca antag: inactive; OX1R antag-1: inactive; OX1R antag-2: inactive; CHO parental Ca: inactive

Source: PubChem
